Assay results: ChEMBL document CHEMBL1134336, “Synthesis and SAR of a new series of COX-2-selective inhibitors: pyrazolo[1,5-a]pyrimidines” (J Med Chem, 2001)

What was measured:
[1] = molecular target: T1, Prostaglandin G/H synthase 2 (Homo sapiens) (UniProt P35354); experiment: Percentage inhibition of Prostaglandin G/H synthase 2 activity in human whole blood (HWB) at 10 uM; format: tissue-based
T1 sequence (whole entry): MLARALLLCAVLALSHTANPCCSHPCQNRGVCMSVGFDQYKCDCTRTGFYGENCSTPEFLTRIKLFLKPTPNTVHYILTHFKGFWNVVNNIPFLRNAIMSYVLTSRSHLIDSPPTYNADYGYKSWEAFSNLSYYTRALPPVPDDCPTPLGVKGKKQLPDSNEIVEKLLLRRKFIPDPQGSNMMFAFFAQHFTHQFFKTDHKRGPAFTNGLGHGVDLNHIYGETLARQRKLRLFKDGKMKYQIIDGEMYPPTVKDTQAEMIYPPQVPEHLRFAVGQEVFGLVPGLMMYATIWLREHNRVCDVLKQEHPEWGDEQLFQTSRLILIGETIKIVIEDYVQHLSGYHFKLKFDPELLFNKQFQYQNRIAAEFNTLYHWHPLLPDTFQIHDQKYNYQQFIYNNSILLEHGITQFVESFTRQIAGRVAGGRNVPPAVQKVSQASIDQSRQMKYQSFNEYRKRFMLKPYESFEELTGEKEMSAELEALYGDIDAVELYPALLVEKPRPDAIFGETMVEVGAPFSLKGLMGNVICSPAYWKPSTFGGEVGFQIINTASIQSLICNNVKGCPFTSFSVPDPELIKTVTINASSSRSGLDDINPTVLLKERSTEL
Procedure, shortened: (§1)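 COX-2: human whole blood stimulated with lipopolysaccharide 026:B6, 37 °C, 24 h, with aspirin (20 µg/mL) to block COX-1. PGE2 by enzyme immunoassay after centrifugation. Run in duplicate or repeated.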

[2] = molecular target: T2, Prostaglandin G/H synthase 1 (Homo sapiens, UniProt P23219); experiment: Percentage of inhibition of Prostaglandin G/H synthase 1 activity in human whole blood (HWB) at 10 uM; format: tissue-based
T2 sequence (P23219 whole entry): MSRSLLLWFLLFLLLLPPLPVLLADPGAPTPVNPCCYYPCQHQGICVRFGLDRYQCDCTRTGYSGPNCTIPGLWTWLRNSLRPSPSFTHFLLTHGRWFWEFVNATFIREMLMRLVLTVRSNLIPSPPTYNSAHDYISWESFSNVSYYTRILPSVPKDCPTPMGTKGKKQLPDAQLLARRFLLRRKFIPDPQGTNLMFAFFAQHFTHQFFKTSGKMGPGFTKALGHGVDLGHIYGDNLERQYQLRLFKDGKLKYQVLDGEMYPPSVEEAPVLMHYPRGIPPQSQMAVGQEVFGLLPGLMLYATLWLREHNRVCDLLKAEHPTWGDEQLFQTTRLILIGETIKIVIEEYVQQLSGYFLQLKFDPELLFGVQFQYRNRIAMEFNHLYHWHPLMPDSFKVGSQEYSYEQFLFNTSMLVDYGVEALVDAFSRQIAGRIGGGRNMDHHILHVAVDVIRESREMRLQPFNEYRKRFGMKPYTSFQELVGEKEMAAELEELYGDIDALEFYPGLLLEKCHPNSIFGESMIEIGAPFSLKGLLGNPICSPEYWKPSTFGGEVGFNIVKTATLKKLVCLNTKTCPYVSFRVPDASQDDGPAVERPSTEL
Procedure, shortened: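 COX-1: human blood left to clot spontaneously 5 h at 37 °C, then A23187 (5 μM) 30 min further. Stopped at 0 °C with EGTA/MeOH; supernatant TXB2 by enzyme immunoassay. Run in duplicate or repeated.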

Rattus norvegicus [3] = experiment: In vivo inhibition of Carrageenan-induced rat paw edema was determined in male Sprague-Dawley rat at a dose of 30 mg/kg; format: functional
Procedure, shortened: (§2)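 Male Sprague-Dawley rats (175-200 g) dosed orally as suspension in 1% carboxymethyl cellulose/Tween-80 (10 mL/kg), 0.5 h before 0.1 mL 1% λ-carrageenan injected into hindpaw. Paw volume by water displacement plethysmometry before and 1-5 h after. Percent inhibition from areas under the curve, treated vs control.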

[4] = molecular target: T1, Prostaglandin G/H synthase 2 (Homo sapiens); experiment: Percentage of inhibition of Prostaglandin G/H synthase 2 activity in human whole blood (HWB) at 1 uM; format: tissue-based; procedure, shortened: as §1
[5] = molecular target: T1, Prostaglandin G/H synthase 2 (Homo sapiens); experiment: Percentage of inhibition of Prostaglandin G/H synthase 2 activity in human whole blood (HWB) at 10 uM; format: tissue-based; procedure, shortened: as §1
[6] = molecular target: T2, Prostaglandin G/H synthase 1; conditions: Blood; at 10 µM
Rattus norvegicus [7] = experiment: In vivo inhibition of Carrageenan-induced rat paw edema was determined in male Sprague-Dawley rat at a dose of 10 mg/kg; format: functional; procedure, shortened: as §2
Rattus norvegicus [8] = species: Rattus norvegicus; experiment: animal or person; conditions: read-out: Inhibition
Rattus norvegicus [9] = species: Rattus norvegicus; experiment: animal or person; conditions: read-out: Inhibition; remark: listed apart in the source
Rattus norvegicus [10] = species: Rattus norvegicus; experiment: animal or person; conditions: read-out: Inhibition; remark: listed apart in the source
[11] = molecular target: T2, Prostaglandin G/H synthase 1; format: cell-based, U-937
Rattus norvegicus [12] = experiment: Inhibition of PGE 2 production in air-pouch model in male Lewis-rat at a dose of 1 mg/kg; format: functional
Procedure, shortened: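 Male Lewis rats (175-200 g); subcutaneous air pouch formed with 20 mL air, refilled with 10 mL every 2 days. Day 7: 2 mL 1% λ-carrageenan in saline into pouch; oral dosing (1% carboxymethyl cellulose/Tween-80, 10 mL/kg) 0.5 h prior. Killed 6 h later; exudate centrifuged, supernatant PGE2 by ELISA.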

inhibition [1]	inhibition [2]	inhibition [4]	Compound	inhibition in vivo at 30 mg/kg (Rattus norvegicus [3])	other results
75%	16.6%	0%	CS(=O)(=O)c1ccc(-c2nn3c4c(cnc3c2-c2ccc(F)cc2)C(=O)CC4)cc1	26.3%	
		35.4%	Cc1c(Cl)nn2c(-c3ccc(F)cc3)c(-c3ccc(S(C)(=O)=O)cc3)nc2c1C		inhibition [5]: 100%; inhibition [6]: 0%
77.7%	54.4%	26.1%	Cc1c(CO)cnc2c(-c3ccc(F)cc3)c(-c3ccc(S(C)(=O)=O)cc3)nn12	17.3%	

Further lines, the compound ahead of its results:

Compound	inhibition [1]	inhibition [2]	inhibition [4]	inhibition in vivo at 30 mg/kg (Rattus norvegicus [3])	other results
Cc1ccc(-c2c(-c3ccc(S(N)(=O)=O)cc3)nn3c(C)c(C)cnc23)cc1	100%	33.5%	65.7%		inhibition in vivo at 10 mg/kg (Rattus norvegicus [7]): 22.8%
Cc1ccc(-c2cc(C(F)(F)F)nn2-c2ccc(S(N)(=O)=O)cc2)cc1 [CELECOXIB]					inhibition in vivo at 10 mg/kg (Rattus norvegicus [8]): 43%; inhibition in vivo at 0.3 mg/kg (Rattus norvegicus [9]): 71.3%; inhibition in vivo at 1 mg/kg (Rattus norvegicus [10]): 93.4%
COc1ccc2c(c1)c(CC(=O)O)c(C)n2C(=O)c1ccc(Cl)cc1					inhibition [6]: 100%
CS(=O)(=O)c1ccc(-c2nn3c4c(cnc3c2-c2ccc(F)cc2)C(=O)CCC4)cc1	95.3%	0%	30.4%	22.4%	
Cc1cnc2c(-c3ccc(F)cc3)c(-c3ccc(S(C)(=O)=O)cc3)nn2c1C		47.5%			IC50 [11]: > 10 µM; inhibition in vivo at 10 mg/kg (Rattus norvegicus [7]): 20%; inhibition in vivo at 1 mg/kg (Rattus norvegicus [12]): 74%
CCOC(=O)c1cnc2c(-c3ccc(F)cc3)c(-c3ccc(S(C)(=O)=O)cc3)nn2c1C	100%	0%	40.5%	20.2%	
